In brackets after ≈: the same amount, converted by molar mass. Activity calls are given as the source filed them. The rule behind the calls is not given here.
Tests used:
Aspergillus fumigatus = assay: Antifungal activity against Aspergillus fumigatus Af293 at 0.25 to 64 ug/ml after 48 hrs by microscopic method; assay type: functional, organism-based
Outline: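 Af293 spores in RPMI with 0.1% Tween-80 were counted by hemocytometer and used at 1×10⁴ spores/mL final. Twofold compound dilutions in RPMI from DMSO stocks were tested at 64 to 0.125 µg/mL final in 96-well plates at 37 °C for 48 h, alongside DMSO-only and untreated controls.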

[1] = target: Transient receptor potential cation channel subfamily M member 8 (Homo sapiens, UniProt Q7Z2W7); assay: Antagonist activity at human TRPM8 channel expressed in HEK293 cells assessed as inhibition of icilin-induced calcium flux by Fluo-4-AM dye based fluorescence assay; assay type: cell-based
Outline: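 Stable human TRPM8 HEK-293 cells, grown in DMEM:F12 with 5% FBS and Geneticin on gelatin-coated plates, were loaded with Fluo-4 AM for 60 min at 37 °C. Compounds were added 30 min before reading in LHC-9 with 1 mM probenecid and 0.75 mM trypan red. Icilin 50 µM was the agonist. Signal was normalized to the maximal agonist response, and IC50 came from 8-point curves with n=2–3.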

Histoplasma capsulatum = assay: Antifungal activity against Histoplasma capsulatum G217B after 10 to 14 days by microscopic method; assay type: functional
Outline: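 G217B yeast-phase cells were grown in brain-heart infusion for 3 days at 37 °C under 5% CO2, then used at 1×10⁴ cells/mL final in RPMI. Twofold dilutions were tested at 64 to 0.125 µg/mL final; itraconazole (16 µg/mL downward) and amphotericin B (16 to 0.008 µg/mL) were diluted similarly. Plates were incubated 10–14 days at 37 °C under 5% CO2, with vehicle controls.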

Candida albicans = assay: Antifungal activity against Candida albicans SC5314 at 0.25 to 64 ug/ml after 48 hrs by microscopic method; assay type: functional, organism-based
Outline: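 SC5314 yeast grown overnight in YPD at 30 °C were counted by hemocytometer and used at 1×10⁴ cells/mL final in YPD. Twofold compound dilutions from DMSO stocks were tested at 64 to 0.125 µg/mL final, incubated 48 h at 30 °C, with DMSO-only and untreated controls.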

[2] = target: Transient receptor potential cation channel subfamily V member 4 (Homo sapiens, UniProt Q9HBA0); assay: Antagonist activity at human TRPV4 channel expressed in HEK293 cells assessed as inhibition of GSK1016790A-induced calcium flux by Fluo-4-AM dye based fluorescence assay; assay type: cell-based
Outline: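 HEK-293 cells stably overexpressing human TRPV4 were loaded with Fluo-4 AM for 60 min at 37 °C. Compounds were preincubated 30 min in LHC-9 containing 1 mM probenecid and 0.75 mM trypan red. GSK1016790A 0.03 µM was the agonist. Fluorescence change was normalized to the maximal agonist response, and IC50 came from 8-point curves with n=2–3.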

[3] = target: Transient receptor potential cation channel subfamily V member 1 (Homo sapiens, UniProt Q8NER1); assay: Antagonist activity at human TRPV1 channel expressed in human BEAS2B cells assessed as inhibition of […] by Fluo-4-AM dye based fluorescence assay; assay type: cell-based
Transient receptor potential cation channel subfamily V member 1, sequence (Q8NER1 whole entry): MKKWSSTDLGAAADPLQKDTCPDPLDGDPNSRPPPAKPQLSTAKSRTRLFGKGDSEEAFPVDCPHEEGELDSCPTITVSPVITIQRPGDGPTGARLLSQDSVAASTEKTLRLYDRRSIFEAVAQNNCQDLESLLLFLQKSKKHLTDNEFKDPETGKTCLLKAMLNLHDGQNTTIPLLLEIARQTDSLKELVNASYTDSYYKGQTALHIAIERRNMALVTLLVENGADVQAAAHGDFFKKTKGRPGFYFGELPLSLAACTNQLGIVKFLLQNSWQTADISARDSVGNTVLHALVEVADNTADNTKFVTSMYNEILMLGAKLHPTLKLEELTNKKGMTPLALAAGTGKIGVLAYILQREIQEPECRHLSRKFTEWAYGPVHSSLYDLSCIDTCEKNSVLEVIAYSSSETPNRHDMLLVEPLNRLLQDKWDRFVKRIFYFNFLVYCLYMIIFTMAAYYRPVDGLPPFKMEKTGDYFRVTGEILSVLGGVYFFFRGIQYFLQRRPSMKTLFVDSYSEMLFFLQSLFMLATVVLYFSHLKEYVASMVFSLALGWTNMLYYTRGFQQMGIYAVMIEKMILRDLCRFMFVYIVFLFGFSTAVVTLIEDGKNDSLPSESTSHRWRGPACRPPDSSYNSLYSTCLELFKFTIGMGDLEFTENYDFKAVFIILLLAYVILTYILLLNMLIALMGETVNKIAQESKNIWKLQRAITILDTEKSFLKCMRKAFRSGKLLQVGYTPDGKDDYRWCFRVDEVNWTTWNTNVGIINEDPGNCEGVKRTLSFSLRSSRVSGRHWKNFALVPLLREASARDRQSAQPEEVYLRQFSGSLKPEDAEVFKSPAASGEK

Transient receptor potential cation channel subfamily M member 8, sequence (Q7Z2W7 whole entry): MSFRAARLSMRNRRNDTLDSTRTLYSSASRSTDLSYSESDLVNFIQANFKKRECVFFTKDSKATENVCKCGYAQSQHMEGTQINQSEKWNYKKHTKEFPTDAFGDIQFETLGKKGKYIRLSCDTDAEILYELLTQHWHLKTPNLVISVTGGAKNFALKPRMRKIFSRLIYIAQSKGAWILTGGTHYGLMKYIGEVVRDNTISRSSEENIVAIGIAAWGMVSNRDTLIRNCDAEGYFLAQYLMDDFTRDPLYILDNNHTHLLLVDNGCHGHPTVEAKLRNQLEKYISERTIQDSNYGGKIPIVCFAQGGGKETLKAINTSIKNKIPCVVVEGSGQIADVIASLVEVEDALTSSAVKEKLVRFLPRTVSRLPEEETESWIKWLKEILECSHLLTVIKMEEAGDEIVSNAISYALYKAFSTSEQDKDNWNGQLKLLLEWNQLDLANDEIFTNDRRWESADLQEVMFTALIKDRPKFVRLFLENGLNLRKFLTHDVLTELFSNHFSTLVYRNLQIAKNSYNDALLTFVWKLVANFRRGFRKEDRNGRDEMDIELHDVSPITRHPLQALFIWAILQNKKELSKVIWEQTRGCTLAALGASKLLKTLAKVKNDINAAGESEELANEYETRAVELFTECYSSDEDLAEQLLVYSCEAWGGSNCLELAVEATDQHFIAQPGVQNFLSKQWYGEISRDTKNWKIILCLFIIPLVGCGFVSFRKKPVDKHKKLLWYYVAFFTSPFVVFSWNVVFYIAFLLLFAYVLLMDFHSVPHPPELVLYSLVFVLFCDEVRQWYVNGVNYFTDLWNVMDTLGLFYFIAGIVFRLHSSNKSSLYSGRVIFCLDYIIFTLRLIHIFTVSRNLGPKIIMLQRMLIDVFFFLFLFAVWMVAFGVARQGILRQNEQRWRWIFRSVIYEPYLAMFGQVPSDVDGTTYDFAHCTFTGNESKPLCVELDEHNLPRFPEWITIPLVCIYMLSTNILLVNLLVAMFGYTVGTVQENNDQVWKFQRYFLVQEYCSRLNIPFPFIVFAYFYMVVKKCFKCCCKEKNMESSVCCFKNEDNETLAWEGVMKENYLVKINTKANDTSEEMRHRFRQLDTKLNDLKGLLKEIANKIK
Transient receptor potential cation channel subfamily V member 4, sequence (Q9HBA0 whole entry): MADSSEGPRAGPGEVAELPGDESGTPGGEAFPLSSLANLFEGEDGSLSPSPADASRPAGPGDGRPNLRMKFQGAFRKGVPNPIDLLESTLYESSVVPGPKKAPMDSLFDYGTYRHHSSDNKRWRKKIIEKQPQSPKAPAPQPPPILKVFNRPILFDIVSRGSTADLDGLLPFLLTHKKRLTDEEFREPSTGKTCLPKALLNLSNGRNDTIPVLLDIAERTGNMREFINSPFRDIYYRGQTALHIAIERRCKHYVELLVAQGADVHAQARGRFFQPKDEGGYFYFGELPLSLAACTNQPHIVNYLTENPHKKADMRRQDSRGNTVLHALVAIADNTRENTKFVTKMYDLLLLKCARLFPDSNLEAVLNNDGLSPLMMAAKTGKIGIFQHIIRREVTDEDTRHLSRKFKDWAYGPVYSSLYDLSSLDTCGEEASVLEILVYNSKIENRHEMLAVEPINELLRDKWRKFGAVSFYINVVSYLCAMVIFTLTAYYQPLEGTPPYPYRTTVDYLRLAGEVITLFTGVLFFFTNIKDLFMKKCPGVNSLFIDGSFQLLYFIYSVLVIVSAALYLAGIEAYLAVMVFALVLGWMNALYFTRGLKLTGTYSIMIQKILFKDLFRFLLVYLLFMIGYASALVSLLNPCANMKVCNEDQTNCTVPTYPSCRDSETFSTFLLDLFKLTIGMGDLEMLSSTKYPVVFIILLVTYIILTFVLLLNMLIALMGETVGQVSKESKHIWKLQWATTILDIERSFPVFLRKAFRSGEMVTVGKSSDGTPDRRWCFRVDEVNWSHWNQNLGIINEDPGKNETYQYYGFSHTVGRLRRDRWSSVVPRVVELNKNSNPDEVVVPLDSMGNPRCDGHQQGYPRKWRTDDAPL

Row | Structure (SMILES) | Activity (Aspergillus fumigatus) | IC50 [1] [µM] | MIC (Histoplasma capsulatum) [µg/mL] | Activity (Candida albicans) | IC50 [2] [µM] | IC50 [3] [µM]
1 | C/C=C(\C)[C@H]1C(C)=C[C@H]2C[C@@H](C)C[C@H]3C(=O)/C(=C\NCCO)C(=O)[C@]1(C)[C@H]23 | inactive | 61.6 | 16 (≈ 43.1 µM) | inactive | – | –
2 | C[C@@H]1[C@H](O)[C@@H](C)/C=C/C=C/C=C/C=C/C=C/C=C/C=C/[C@H](O[C@@H]2O[C@H](C)[C@@H](O)[C@H](N)[C@@H]2O)C[C@@H]2O[C@](O)(C[C@@H](O)C[C@@H](O)[C@H](O)CC[C@@H](O)C[C@@H](O)CC(=O)O[C@H]1C)C[C@H](O)[C@H]2C(=O)O [AMPHOTERICIN B] | – | – | 0.5 (≈ 0.541 µM) | – | – | –
3 | C/C=C(\C)[C@H]1C(C)=C[C@H]2C[C@@H](C)C[C@@H](C(=O)O)[C@@H]2[C@@]1(C)C(=O)CCO | inactive | 18.5 | > 64 | inactive | – | –
4 | CCC(C)n1ncn(-c2ccc(N3CCN(c4ccc(OCC5COC(Cn6cncn6)(c6ccc(Cl)cc6Cl)O5)cc4)CC3)cc2)c1=O (stereo not drawn) [ITRACONAZOLE] | – | – | 0.001 (≈ 0.00142 µM) | – | – | –
5 | C/C=C(\C)[C@H]1C(C)=C[C@H]2C[C@@H](C)C[C@H]3C(O)=C(C=O)C(=O)[C@]1(C)[C@H]23 | inactive | – | 2 (≈ 6.09 µM) | inactive | – | –
6 | C/C=C(\C)[C@H]1C(C)=C[C@H]2C[C@@H](C)C[C@@H](C(=O)O)[C@@H]2[C@@]1(C)C(=O)c1cccnc1 | inactive | – | > 64 | inactive | 45.9 | 81.6
